In ChEMBL document CHEMBL6092204, “Synthesis of pyridyl pyrimidine hedgehog signaling pathway inhibitors and their antitumor activity in human pancreatic cancer” (Eur J Med Chem, 2024):
Activity calls are given as the source filed them. The calls are words filed in the database; no cut-off is given here.

Key:
[1] = Toxicity in BALB/c nude mouse xenografted with human BxPC-3 cells assessed as inflammatory infiltration in kidneys at 5 to 15 mg/kg, ip qd for 21 days by H and E staining based analysis; conditions: in vivo, 504 h
Mus musculus = assay: In vivo inhibition of Gli1 in human BxPC-3 cells xenografted in BALB/c nude mouse at 5 to 15 mg/kg, ip qd for 21 days by IHC analysis; conditions: dose 5-15 mg/kg, time 21.0 day
[2] = Toxicity in BALB/c nude mouse xenografted with human BxPC-3 cells assessed as body weight loss at 5 to 15 mg/kg, ip qd for 21 days; conditions: in vivo, 504 h
[3] = Toxicity in BALB/c nude mouse xenografted with human BxPC-3 cells assessed as necrosis in kidneys at 5 to 15 mg/kg, ip qd for 21 days by H and E staining based analysis; conditions: in vivo, 504 h
[4] = Toxicity in BALB/c nude mouse xenografted with human BxPC-3 cells assessed as inflammatory infiltration in heart at 5 to 15 mg/kg, ip qd for 21 days by H and E staining based analysis; conditions: in vivo, 504 h
PANC-1 [5] = assay: Inhibition of Hh signaling pathway in human PANC-1 cells assessed as reduction in Gli1 mRNA level incubated for 48 hrs by qRT-PCR analysis; assay type: cell-based; conditions: dose 2.5-10 µM
Summary of the method: (§1)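 Total RNA was extracted by column kit after 48 h treatment and checked spectrophotometrically. Gli1 and Ptch1 transcripts were quantified by real-time RT-qPCR with GAPDH as internal control. Results are fold change relative to the untreated group; three separate experiments.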

BXPC-3 [6] = assay: Inhibition of Hh signaling pathway in human BXPC-3 cells assessed as reduction in Gli1 mRNA level incubated for 48 hrs by qRT-PCR analysis; assay type: cell-based; conditions: dose 2.5-10 µM
Summary of the method: as §1

PANC-1 [7] = assay: Inhibition of Hh signaling pathway in human PANC-1 cells assessed as reduction in Ptch1 mRNA level incubated for 48 hrs by qRT-PCR analysis; assay type: cell-based
Summary of the method: as §1

[8] = Toxicity in BALB/c nude mouse xenografted with human BxPC-3 cells assessed as cellular edema in kidneys at 5 to 15 mg/kg, ip qd for 21 days by H and E staining based analysis; conditions: in vivo, 504 h
BXPC-3 [9] = assay: Induction of apoptosis in human BXPC-3 cells assessed as late apoptotic cells at 10 uM incubated for 48 hrs by Annexin V-FITC/PI staining based flow cytometry (reference value: 6.72 %); assay type: functional
BXPC-3 [10] = assay: Induction of cell cycle arrest in human BXPC-3 cells assessed as accumulation at S phase at 5 uM incubated for 48 hrs by PI/RNase staining based flow cytometry (reference value: 8.18 %); assay type: functional
[11] = Toxicity in BALB/c nude mouse xenografted with human BxPC-3 cells assessed as tissue fibrosis in kidneys at 5 to 15 mg/kg, ip qd for 21 days by H and E staining based analysis; conditions: in vivo, 504 h
PANC-1 [12] = assay: Induction of apoptosis in human PANC-1 cells assessed as early apoptotic cells at 2.5 uM incubated for 48 hrs by Annexin V-FITC/PI staining based flow cytometry (reference value: 1.88 %); assay type: functional
BXPC-3 [13] = assay: Induction of apoptosis in human BXPC-3 cells assessed as necrotic cells at 10 uM incubated for 48 hrs by Annexin V-FITC/PI staining based flow cytometry (reference value: 0.71 %); assay type: functional
[14] = Toxicity in BALB/c nude mouse xenografted with human BxPC-3 cells assessed as inflammatory infiltration in lung at 5 to 15 mg/kg, ip qd for 21 days by H and E staining based analysis; conditions: in vivo, 504 h
[15] = Toxicity in BALB/c nude mouse xenografted with human BxPC-3 cells assessed as cellular edema in lung at 5 to 15 mg/kg, ip qd for 21 days by H and E staining based analysis; conditions: in vivo, 504 h
PANC-1 [16] = assay: Induction of apoptosis in human PANC-1 cells assessed as early apoptotic cells at 10 uM incubated for 48 hrs by Annexin V-FITC/PI staining based flow cytometry (reference value: 1.88 %); assay type: functional
BXPC-3 [17] = assay: Induction of cell cycle arrest in human BXPC-3 cells assessed as accumulation at S phase at 2.5 uM incubated for 48 hrs by PI/RNase staining based flow cytometry (reference value: 8.18 %); assay type: functional
PANC-1 [18] = assay: Induction of apoptosis in human PANC-1 cells assessed as late apoptotic cells at 8 uM incubated for 48 hrs by Annexin V-FITC/PI staining based flow cytometry (reference value: 2.74 %); assay type: functional
BXPC-3 [19] = assay: Induction of apoptosis in human BXPC-3 cells assessed as late apoptotic cells at 5 uM incubated for 48 hrs by Annexin V-FITC/PI staining based flow cytometry (reference value: 6.72 %); assay type: functional
BXPC-3 [20] = assay: Induction of apoptosis in human BXPC-3 cells assessed as early apoptotic cells at 2.5 uM incubated for 48 hrs by Annexin V-FITC/PI staining based flow cytometry (reference value: 1.11 %); assay type: functional
PANC-1 [21] = assay: Induction of apoptosis in human PANC-1 cells assessed as necrotic cells at 5 uM incubated for 48 hrs by Annexin V-FITC/PI staining based flow cytometry (reference value: 2.24 %); assay type: functional
BXPC-3 [22] = assay: Induction of apoptosis in human BXPC-3 cells assessed as early apoptotic cells at 8 uM incubated for 48 hrs by Annexin V-FITC/PI staining based flow cytometry (reference value: 1.11 %); assay type: functional
PANC-1 [23] = assay: Induction of apoptosis in human PANC-1 cells assessed as late apoptotic cells at 5 uM incubated for 48 hrs by Annexin V-FITC/PI staining based flow cytometry (reference value: 2.74 %); assay type: functional
PANC-1 [24] = assay: Induction of apoptosis in human PANC-1 cells assessed as necrotic cells at 8 uM incubated for 48 hrs by Annexin V-FITC/PI staining based flow cytometry (reference value: 2.24 %); assay type: functional
PANC-1 [25] = assay: Induction of apoptosis in human PANC-1 cells assessed as early apoptotic cells at 8 uM incubated for 48 hrs by Annexin V-FITC/PI staining based flow cytometry (reference value: 1.88 %); assay type: functional
PANC-1 [26] = assay: Induction of apoptosis in human PANC-1 cells assessed as necrotic cells at 10 uM incubated for 48 hrs by Annexin V-FITC/PI staining based flow cytometry (reference value: 2.24 %); assay type: functional
BXPC-3 [27] = assay: Induction of cell cycle arrest in human BXPC-3 cells assessed as accumulation at G1 phase at 5 uM incubated for 48 hrs by PI/RNase staining based flow cytometry (reference value: 84.2 %); assay type: functional
BXPC-3 [28] = assay: Inhibition of Hh signaling pathway in human BXPC-3 cells assessed as reduction in Ptch1 mRNA level incubated for 48 hrs by qRT-PCR analysis; assay type: cell-based
Summary of the method: as §1

PANC-1 [29] = assay: Induction of cell cycle arrest in human PANC-1 cells assessed as accumulation at G2 phase at 2.5 uM incubated for 48 hrs by PI/RNase staining based flow cytometry (reference value: 5.83 %); assay type: functional

## CN(C)Cc1ccc(NC(=O)c2ccc(Nc3nccc(-c4cccnc4)n3)cc2)cc1
[1]
  Activity: Non-toxic
Mus musculus
  inhibition: Active
[2]
  Activity: Non-toxic
[3]
  Activity: Non-toxic
[4]
  Activity: Non-toxic
PANC-1 [5]
  inhibition: Dose-dependent-effect
BXPC-3 [6]
  inhibition: Dose-dependent-effect
PANC-1 [7]
  inhibition: Dose-dependent-effect
[8]
  Activity: Non-toxic
BXPC-3 [9]
  Activity: 24%
BXPC-3 [10]
  Activity: 4.09%
[11]
  Activity: Non-toxic
PANC-1 [12]
  Activity: 1.97%
BXPC-3 [13]
  Activity: 2.32%
[14]
  Activity: Non-toxic
[15]
  Activity: Non-toxic
PANC-1 [16]
  Activity: 4.09%
BXPC-3 [17]
  Activity: 11.1%
PANC-1 [18]
  Activity: 8.97%
BXPC-3 [19]
  Activity: 10.8%
BXPC-3 [20]
  Activity: 2.11%
PANC-1 [21]
  Activity: 2.39%
BXPC-3 [22]
  Activity: 2.65%
PANC-1 [23]
  Activity: 7.03%
PANC-1 [24]
  Activity: 2.16%
PANC-1 [25]
  Activity: 2.97%
PANC-1 [26]
  Activity: 2.56%
BXPC-3 [27]
  Activity: 83.9%
BXPC-3 [28]
  inhibition: Dose-dependent-effect
PANC-1 [29]
  Activity: 7.2%
